Data set [1] deals with T1, Vitamin D3 receptor (Homo sapiens) (UniProt P11473).
T1 sequence (whole entry): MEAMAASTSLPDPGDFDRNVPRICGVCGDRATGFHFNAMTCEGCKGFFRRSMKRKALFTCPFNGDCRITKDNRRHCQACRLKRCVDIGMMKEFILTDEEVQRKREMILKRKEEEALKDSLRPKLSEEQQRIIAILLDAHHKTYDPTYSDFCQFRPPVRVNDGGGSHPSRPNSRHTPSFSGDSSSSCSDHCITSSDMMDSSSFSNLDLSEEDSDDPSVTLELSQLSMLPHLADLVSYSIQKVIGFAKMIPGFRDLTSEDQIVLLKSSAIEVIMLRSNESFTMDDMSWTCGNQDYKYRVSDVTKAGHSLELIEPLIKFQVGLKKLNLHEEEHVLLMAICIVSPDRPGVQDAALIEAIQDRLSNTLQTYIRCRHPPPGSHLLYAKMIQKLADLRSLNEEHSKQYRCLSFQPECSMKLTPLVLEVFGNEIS
Put plainly: Agonist activity at VDR in human HL60 cells assessed as induction of cell differentiation at >50 uM after 96 hrs by NBT reduction assay. Conditions: HL-60. Type of data set: cell-based.

The test system of data set [2] is MCF7. The data set can be described thus: Cytotoxicity against human MCF7 cells at >50 uM after 48 hrs by MTT assay. The class given is functional, cell-based. In a few lines:
(§1)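 HaCaT or MCF-7 cells grown 48 h at 37 °C, 5% CO₂, no medium change. MTT (5 mg/mL) with DMEM added, 4 h. Medium replaced by DMSO to dissolve formazan, A570 read. IC50 from log-linear dose regression. Compounds above 85% efficacy rescreened for the final IC50. Triplicate experiments.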
For orientation: Formazan colour is commonly taken as a measure of viable cells.

The test system of data set [3] is HaCaT. Put plainly: Cytotoxicity against human HaCaT cells after 48 hrs by MTT assay. Type of data set: functional, cell-based. In a few lines:
as §1

Data set [4] concerns MCF7. Put plainly: Cytotoxicity against human MCF7 cells after 48 hrs by MTT assay. Type of data set: functional, cell-based. Conditions: MCF7, 48 h. In a few lines:
as §1

In data set [5] the test system is HaCaT. Put plainly: Cytotoxicity against human HaCaT cells at >50 uM after 48 hrs by MTT assay. Type of data set: functional, cell-based. In a few lines: as §1
Data set [6] concerns Mus musculus. Put plainly: In vivo calcemic activity in ICR mouse assessed as serum calcium level at 30 mg/kg, sc administered for 7 days (reference value: 8.76 mg/dL). The class given is ADME, organism-based. On the set-up: dose 30 mg/kg, route subcutaneous. Conditions: 168 h.
Data set [7] has as its system Mus musculus. Put plainly: In vivo calcemic activity in ICR mouse assessed as serum calcium level at 10 mg/kg, sc administered for 7 days (reference value: 8.76 mg/dL). Type of data set: ADME, organism-based. Also noted: dose 10 mg/kg, route subcutaneous. Conditions: 168 h.
For data set [8], the system named is Mus musculus. Put plainly: In vivo calcemic activity in ICR mouse assessed as serum calcium level at 0.5 mg/kg, sc administered for 7 days (reference value: 8.76 mg/dL). Conditions: 168 h. The class given is ADME, organism-based. On the set-up: dose 0.5 mg/kg, route subcutaneous.
Data set [9] relates to Mus musculus. Put plainly: In vivo calcemic activity in ICR mouse assessed as serum calcium level at 5 ug/kg, sc administered for 7 days (reference value: 8.76 mg/dL). Type of data set: ADME, organism-based. Conditions: 0.005 mg/kg, 168 h.

Calls of active or inactive are those of the source. The rule behind the calls is not given here.

As for `CCC(CC)(c1ccc(OCC(=O)C(C)(C)C)c(C)c1)c1ccc(C(=O)NCCC(=O)O)n1C`, the outcome in data set [1] was inactive.

Turning to `CCC(CC)(c1ccc(OCC(=O)C(C)(C)C)c(C)c1)c1ccc(C(=O)NCCC(=O)OC)n1C`, the “growth inhibition (GI)” value in data set [2] was “inactive”. This compound also gave a 50% inhibitory concentration (IC50) in [3] of 28900 nM.

Take `CCn1c(C(=O)N[C@@H](C)C(=O)O)ccc1C(CC)(CC)c1ccc(OCC(O)C(C)(C)C)c(C)c1` (stereo partly specified): the IC50 in [4] was found to be 180 nM. Moreover, in [5], the “growth inhibition (GI)” value was “inactive”.

In data set [4], `CCC(CC)(c1ccc(OCC(=O)C(C)(C)C)c(C)c1)c1ccc(C(=O)N[C@@H](CC(=O)O)C(=O)O)n1C` yielded an IC50 of 160 nM. Moreover, the “growth inhibition (GI)” value in data set [5] is “inactive”.

In the case of `CCC(CC)(c1ccc(OCC(=O)C(C)(C)C)c(C)c1)c1ccc(C(=O)NCC(=O)O)n1C`, the result in [1] was inactive.

In the case of `CCC(CC)(c1ccc(OCC(=O)C(C)(C)C)c(C)c1)c1ccc(C(=O)N[C@@H](CC(=O)OC)C(=O)OC)n1C`, the outcome in [1] was inactive.

Turning to `CCn1c(C(=O)N[C@@H](CC(=O)O)C(=O)O)ccc1C(CC)(CC)c1ccc(OCC(=O)C(C)(C)C)c(C)c1`, in [1], the outcome was inactive.

On to `CCC(CC)(c1ccc(OCC(=O)C(C)(C)C)c(C)c1)c1ccc(C(=O)N[C@@H](C)C(=O)O)n1C`, for which the “growth inhibition (GI)” value in [2] and in [5] was “inactive” throughout.

For the compound `CCC(CC)(c1ccc(OCC(O)C(C)(C)C)c(C)c1)c1ccc(C(=O)N[C@H](CO)CCO)n1C` (stereo partly specified), the Activity in data set [6] was 8.94 mg/dL; in data set [7], 9.29 mg/dL; in data set [8], 8.91 mg/dL. Moreover, the IC50 in [4] came out at 7.83 nM; in data set [3], 190 nM.

In the case of `CCC(CC)(c1ccc(OCC(=O)C(C)(C)C)c(C)c1)c1ccc(C(=O)N[C@@H](C)C(=O)OC)n1C`, the result in data set [1] was inactive.

Regarding `CCn1c(C(=O)N[C@@H](CC(=O)OC)C(=O)OC)ccc1C(CC)(CC)c1ccc(OCC(=O)C(C)(C)C)c(C)c1`, the outcome in data set [1] was inactive.

As for `CCn1c(C(=O)NCC(=O)O)ccc1C(CC)(CC)c1ccc(OCC(=O)C(C)(C)C)c(C)c1`, in data set [1], the outcome was inactive.

Turning to `CCn1c(C(=O)N[C@@H](C)CO)ccc1C(CC)(CC)c1ccc(OCC(O)C(C)(C)C)c(C)c1` (stereo partly specified), the Activity in data set [6] is 9.08 mg/dL; in data set [7], 8.3 mg/dL; in data set [8], 8.09 mg/dL. Besides, the IC50 in data set [4] worked out at 307 nM; in data set [3] it was 2060 nM.

`CCn1c(C(=O)NCCO)ccc1C(CC)(CC)c1ccc(OCC(O)C(C)(C)C)c(C)c1` (stereo unspecified): the 50% inhibitory concentration (IC50) was 1810 nM in data set [4] and 2080 nM in data set [3].

Turning to `CCn1c(C(=O)NCC(=O)O)ccc1C(CC)(CC)c1ccc(OCC(O)C(C)(C)C)c(C)c1` (stereo unspecified), the outcome in [1] was inactive.

As to `CCn1c(C(=O)N[C@H](CO)CCO)ccc1C(CC)(CC)c1ccc(OCC(O)C(C)(C)C)c(C)c1` (stereo partly specified), the IC50 in data set [4] worked out at 300 nM; in [3] it was 1250 nM.

For `CCC(CC)(c1ccc(OCC(O)C(C)(C)C)c(C)c1)c1ccc(C(=O)N[C@@H](C)CO)n1C` (stereo partly specified), the “growth inhibition (GI)” value in data set [2] is “inactive”. Further, the IC50 in data set [3] was determined as 15700 nM.

Consider `CCn1c(C(=O)N[C@@H](CC(=O)O)C(=O)O)ccc1C(CC)(CC)c1ccc(OCC(O)C(C)(C)C)c(C)c1` (stereo partly specified), for which, in [1], the outcome was inactive.

`CCC(CC)(c1ccc(OCC(O)C(C)(C)C)c(C)c1)c1ccc(C(=O)N[C@@H](C)C(=O)O)n1C` (stereo partly specified): the result in data set [1] was inactive.

Consider `CCC(CC)(c1ccc(OCC(O)C(C)(C)C)c(C)c1)c1ccc(C(=O)NCCC(=O)O)n1C` (stereo unspecified), for which the “growth inhibition (GI)” value in data set [2] and in data set [5] was “inactive” in each case.

Turning to `CCn1c(C(=O)NCCC(=O)OC)ccc1C(CC)(CC)c1ccc(OCC(=O)C(C)(C)C)c(C)c1`, the result in [1] was inactive.

With `CCn1c(C(=O)N[C@@H](C)C(=O)O)ccc1C(CC)(CC)c1ccc(OCC(=O)C(C)(C)C)c(C)c1`, the result in [1] was inactive.

`CCn1c(C(=O)NCC(=O)OC)ccc1C(CC)(CC)c1ccc(OCC(=O)C(C)(C)C)c(C)c1`: the “growth inhibition (GI)” value in data set [2] and in data set [5] was “inactive” each time.

As for `CCn1c(C(=O)N[C@@H](C)C(=O)OC)ccc1C(CC)(CC)c1ccc(OCC(=O)C(C)(C)C)c(C)c1`, in data set [1], the outcome was inactive.

`C=C1/C(=C\C=C2/CCC[C@]3(C)[C@@H]([C@H](C)CC[C@@H](O)C(C)C)CC[C@@H]23)C[C@@H](O)C[C@@H]1O` [TACALCITOL]: the Activity in [9] was 12.14 mg/dL. Besides, the half-inhibitory concentration (IC50) came to 57 nM in data set [4] and 2070 nM in data set [3].

In the case of `CCC(CC)(c1ccc(OCC(=O)C(C)(C)C)c(C)c1)c1ccc(C(=O)NCC(=O)OC)n1C`, the “growth inhibition (GI)” value in [2] and in data set [5] was “inactive” in each case.

Consider `CCn1c(C(=O)NCCCO)ccc1C(CC)(CC)c1ccc(OCC(O)C(C)(C)C)c(C)c1` (stereo unspecified), for which, in data set [1], the outcome was inactive.

As to `CCC(CC)(c1ccc(OCC(O)C(C)(C)C)c(C)c1)c1ccc(C(=O)NCC(=O)O)n1C` (stereo unspecified), the “growth inhibition (GI)” value in data set [2] was “inactive”. Moreover, the half-inhibitory concentration (IC50) in data set [3] amounted to 9810 nM.

For the compound `CCC(CC)(c1ccc(OCC(O)C(C)(C)C)c(C)c1)c1ccc(C(=O)NCCO)n1C` (stereo unspecified), the outcome in data set [1] was inactive.

Consider `CCn1c(C(=O)NCCC(=O)O)ccc1C(CC)(CC)c1ccc(OCC(O)C(C)(C)C)c(C)c1` (stereo unspecified), for which the “growth inhibition (GI)” value in data set [2] and in [5] was “inactive” each time.

`CCC(CC)(c1ccc(OCC(O)C(C)(C)C)c(C)c1)c1ccc(C(=O)NCCCO)n1C` (stereo unspecified): the concentration for half-maximal inhibition (IC50) in data set [4] turned out to be 16400 nM. Also, the “growth inhibition (GI)” value in data set [5] was “inactive”.

For the compound `CCn1c(C(=O)NCCC(=O)O)ccc1C(CC)(CC)c1ccc(OCC(=O)C(C)(C)C)c(C)c1`, the outcome in [1] was inactive.

Consider `CCC(CC)(c1ccc(OCC(O)C(C)(C)C)c(C)c1)c1ccc(C(=O)N[C@@H](CC(=O)O)C(=O)O)n1C` (stereo partly specified), for which, in [1], the result was inactive.

As usually defined, the IC50 is the concentration that gives 50% inhibition. The low end stands for inhibition by little substance, the high end for a need for much substance.

Values taken from ChEMBL document CHEMBL2434875, “Novel nonsecosteroidal VDR agonists with phenyl-pyrrolyl pentane skeleton” (Eur J Med Chem, 2013).
